Data: article PMC11886927 (Nature, 2025)
“Also recorded” adds a separate entry of the source. One block for each compound: values may come before it.

What was measured:
BA production = test: Endogenously produced BA levels in faeces, liver and serum of supplemented mice; format: in vivo, mouse; settings: daily for 14 days
Outline: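 Mice (WT, Nr1h4−/−, SPF, ABX) were dosed by daily oral gavage with deuterated or unlabelled conjugate (DMSO stock diluted in corn oil), 50 mg kg−1 day−1, 100 µl, for 14 days. Controls got DMSO plus corn oil. Faeces, liver and serum BAs were measured by HPLC-HRMS. Serum was extracted with 4 volumes methanol, sonicated 1 min, stirred 10 min, and spun 5,000g for 5 min. Groups were compared by Welch-corrected two-sided t-test.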

[1] = biological target: T1, recombinant human VNN1 (ΔN490aa truncated) (Homo sapiens, UniProt O95497); test: VNN1 in vitro assay with pantetheine derivatives; format: biochemical; settings: 0.01 μM VNN1, 37 °C, 15 min, pantothenic acid formation, n = 3, mean ± s.d.
T1 sequence (O95497 22-490 limits assumed): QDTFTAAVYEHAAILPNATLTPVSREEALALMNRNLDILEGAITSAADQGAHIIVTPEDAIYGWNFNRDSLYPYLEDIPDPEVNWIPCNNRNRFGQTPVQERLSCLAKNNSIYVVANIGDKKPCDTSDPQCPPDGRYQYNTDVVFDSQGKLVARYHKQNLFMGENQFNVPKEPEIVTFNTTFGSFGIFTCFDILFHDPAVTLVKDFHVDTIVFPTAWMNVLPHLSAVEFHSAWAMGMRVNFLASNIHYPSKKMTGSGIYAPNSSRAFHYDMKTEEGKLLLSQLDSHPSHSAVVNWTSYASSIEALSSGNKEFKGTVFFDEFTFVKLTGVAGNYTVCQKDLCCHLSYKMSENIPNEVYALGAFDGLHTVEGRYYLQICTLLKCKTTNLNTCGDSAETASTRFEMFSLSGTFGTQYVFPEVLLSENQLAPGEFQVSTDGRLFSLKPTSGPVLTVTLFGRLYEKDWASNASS
Outline: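 Recombinant human ΔN490aa VNN1 (C-terminal His tag, in PBS pH 7.0) was mixed 1:1 with substrate (pantetheine or cholic acid–pantetheine derivative) in PBS pH 7.0. Final enzyme was 0.01 µM and final substrate 20–640 µM. Reactions ran 15 min at 37 °C and were quenched with methanol. Pantothenic acid was quantified by HPLC-HRMS (ESI+, m/z 220.1180) against a calcium pantothenate standard curve. Initial velocities were fitted to saturation kinetics; three independent assays used the same enzyme batch.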

[2] = biological target: T2, full-length human FXR protein (Homo sapiens, UniProt Q96RI1); test: DiscoverX cell-based protein–protein interaction assay on FXR, antagonist mode; settings: for FXR antagonistic activity against GW4604-mediated activation (in words): tested range of concentrations
T2 sequence (Q96RI1 1-486): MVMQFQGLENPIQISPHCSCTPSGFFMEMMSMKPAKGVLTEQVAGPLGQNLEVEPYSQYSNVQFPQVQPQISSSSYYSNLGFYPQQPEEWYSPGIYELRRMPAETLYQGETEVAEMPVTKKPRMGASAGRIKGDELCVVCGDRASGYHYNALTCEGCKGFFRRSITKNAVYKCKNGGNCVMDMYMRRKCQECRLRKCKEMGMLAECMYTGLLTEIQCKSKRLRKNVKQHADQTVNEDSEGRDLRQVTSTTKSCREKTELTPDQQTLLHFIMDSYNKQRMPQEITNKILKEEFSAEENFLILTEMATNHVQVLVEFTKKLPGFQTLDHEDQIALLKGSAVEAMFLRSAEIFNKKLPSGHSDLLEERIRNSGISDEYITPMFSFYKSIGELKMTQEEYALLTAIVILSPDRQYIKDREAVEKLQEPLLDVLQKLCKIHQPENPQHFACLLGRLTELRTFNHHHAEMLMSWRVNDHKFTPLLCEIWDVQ

[3] = biological target: T2, full-length human FXR protein; test: DiscoverX cell-based protein–protein interaction assay on FXR, agonist mode; settings: any of the tested concentrations
Outline: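 CHO-K1 cells (mycoplasma-negative, not authenticated) expressing full-length human FXR with an SRC-derived co-activator peptide fusion. Cells were grown in charcoal-dextran-filtered serum, then given 5X sample for 3–16 h at 37 °C or room temperature. Signal came from PathHunter chemiluminescent detection (1 h, room temperature). Activity (%) was set against vehicle RLU and GW4064 maximum, with duplicates at each concentration.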

FXR = settings: cited from earlier work

Structure (SMILES): C[C@H](CCC(=O)O)[C@H]1CC[C@H]2[C@@H]3[C@H](O)C[C@@H]4C[C@H](O)CC[C@]4(C)[C@H]3CC[C@]12C [CDCA, chenodeoxycholic acid]
BA levels in the liver and serum of WT and Nr1h4^−/− mice (BA production): not significantly affected

Vmax, hydrolysis by VNN1 [1]: 2.13 ± 0.37 min⁻¹
Structure (SMILES): CC(C)(CO)[C@@H](O)C(=O)NCCC(=O)NCCS [pantetheine]

IC50 ([2]; read-out: IC50, antagonistic activity against GW4604-mediated activation of FXR, agonist challenge GW4064 0.37 μM (EC80), CHO-K1 cells, duplicate): 104 µM
FXR antagonistic activity against GW4604-mediated activation (in words) [2]: strong FXR antagonistic effects
FXR agonist activity (in words) [3]: no FXR agonistic effects
Structure (SMILES): CSCCNC(=O)CC[C@@H](C)[C@H]1CC[C@H]2[C@@H]3[C@@H](O)[C@@H](O)[C@@H]4C[C@H](O)CC[C@]4(C)[C@H]3CC[C@]12C [βMCA–MCY]

Structure (SMILES): C[C@H](CCC(=O)NCCS(=O)(=O)O)[C@H]1CC[C@H]2[C@@H]3[C@@H](O)[C@@H](O)[C@@H]4C[C@H](O)CC[C@]4(C)[C@H]3CC[C@]12C [TβMCA, Tauro-β-muricholic acid]
FXR antagonistic activity against GW4604-mediated activation (in words) [2]: did not show FXR antagonistic effects; also recorded: inactive
FXR antagonism as previously reported (FXR): weak, mouse-specific FXR antagonist
